One may read the MIC as the lowest concentration found to suppress growth. A higher MIC goes with weaker potency.

Data set [1] relates to Candida albicans. Put plainly: Antimicrobial activity against Candida albicans ATCC 10231 at 380 ug by Kirby-Bauer disk diffusion test. Type of data set: functional, organism-based. Put shortly:
(§1)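 Modified Kirby-Bauer disc diffusion on Muller-Hinton agar. Inhibition-zone diameter, disc diameter included, measured with a ruler from under the plate and recorded in mm.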

Data set [2] is described as follows: Dissolution of the compound in phosphate buffer at pH 6.8 measured over 12 hrs using solid lipid nanoparticle formulation by dialysis bag diffusion method. Type of data set: physicochemical. To be noted: artificial membrane, pH 6.8, 12 h. Put shortly:
(§2)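 SLNs made by hot emulsification-ultrasonication with Compritol as lipid and 3% Pluronic F68 aqueous phase. Homogenized at 10,000 rpm and 75 °C for 15 min, then probe-sonicated 10 min.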

Data set [3] can be described thus: Dissolution of the compound in phosphate buffer at pH 6.8 measured within 2 hrs by dialysis bag diffusion method. Type of data set: physicochemical. The following applies: artificial membrane, pH 6.8, 2 h. Put shortly:
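Formula or compound suspension (3 ml) in 12 kDa MWCO dialysis bags, in 500 ml enzyme-free phosphate buffer pH 6.8, 37 °C, 50 rpm. 5 ml samples taken with replacement over 12 h. Cumulative % release determined by UV absorbance against a calibration curve.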

A short description of data set [4]: Permeability of the compound in simulated dialysis membrane at pH 6.8 measured within 6 hrs by Franz diffusion cell-based spectrophotometric method. Type of data set: ADME, cell membranes. The following applies: artificial membrane, pH 6.8, 6 h. The procedure, abridged:
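Franz cell with dialysis membrane. 1 ml of SLN formula or compound suspension in the donor chamber; receptor holds phosphate buffer pH 6.8 at 37 °C, magnetically stirred. Receptor sampled with replacement over 6 h; concentration by UV absorbance against a calibration curve.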

Data set [5] is described as follows: Permeability of the compound in simulated dialysis membrane at pH 6.8 measured within 6 hrs using solid lipid nanoparticle formulation by Franz diffusion cell-based spectrophotometric method. The following applies: artificial membrane, pH 6.8, 6 h. Type of data set: ADME, cell membranes. Put shortly:
as §2

Data set [6] deals with Staphylococcus aureus. Description: Antimicrobial activity against Staphylococcus aureus ATCC 29213 assessed as diameter of inhibition zone at 380 ug by Kirby-Bauer disk diffusion test. Type of data set: functional. The procedure, abridged:
as §1
(A growth-free zone around the sample is the usual read-out of agar diffusion tests.)

For data set [7], the system named is Staphylococcus aureus. Put plainly: Antimicrobial activity against Staphylococcus aureus ATCC 29213 measured after 18 hrs by broth microdilution method. Type of data set: functional. To be noted: ATCC 29213, 18 h. The procedure, abridged:
(§3)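 Broth microdilution in 96-well plates. Compound stock 10 mg/ml in DMSO, two-fold serial dilutions from final 1024 to 0.5 µg/ml in water plus double-strength nutrient broth. Inoculum from direct colony suspension in saline adjusted to 0.5 McFarland, final 5 × 10⁵ CFU per well, used within 15 min. Positive and negative control rows.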
A general note: Dilution methods test growth across graded concentrations, often in twofold steps.

For data set [8], the system named is Escherichia coli. Description: Antimicrobial activity against Escherichia coli ATCC 25922 measured after 18 hrs by broth microdilution method. To be noted: ATCC 25922, 18 h. Type of data set: functional. The procedure, abridged:
as §3

Data set [9] deals with Klebsiella pneumoniae. Description: Antimicrobial activity against Klebsiella pneumoniae ATCC 700603 measured after 18 hrs by broth microdilution method. Type of data set: functional. To be noted: Klebsiella pneumoniae, 700603, 18 h. Put shortly:
as §3

The subject of data set [10] is Proteus mirabilis. Description: Antimicrobial activity against Proteus mirabilis ATCC 14153 measured after 18 hrs by broth microdilution method. Type of data set: functional. The following applies: ATCC 14153, 18 h. Put shortly:
as §3

Data set [11] relates to Pseudomonas aeruginosa. Put plainly: Antimicrobial activity against Pseudomonas aeruginosa ATCC 27853 measured after 18 hrs by broth microdilution method. Type of data set: functional. To be noted: ATCC 27853, 18 h. Put shortly: as §3
The test system of data set [12] is Acinetobacter baumannii. Put plainly: Antimicrobial activity against clinical isolate of Acinetobacter baumannii measured after 18 hrs by broth microdilution method. Type of data set: functional. The procedure, abridged:
as §3

In data set [13] the test system is Candida albicans. Put plainly: Antimicrobial activity against Candida albicans ATCC 10231 measured after 18 hrs by broth microdilution method. Type of data set: functional. To be noted: ATCC 10231, 18 h. The procedure, abridged:
as §3

Data set [14] relates to Staphylococcus aureus. Put plainly: Antimicrobial activity against Staphylococcus aureus ATCC 29213 measured after 18 hrs using solid lipid nanoparticle formulation by broth microdilution method. Type of data set: functional. The following applies: ATCC 29213, 18 h. Put shortly: as §3
The subject of data set [15] is Escherichia coli. Put plainly: Antimicrobial activity against Escherichia coli ATCC 25922 measured after 18 hrs using solid lipid nanoparticle formulation by broth microdilution method. Type of data set: functional. To be noted: ATCC 25922, 18 h. Put shortly: as §3
Data set [16] concerns Klebsiella pneumoniae. Description: Antimicrobial activity against Klebsiella pneumoniae ATCC 700603 measured after 18 hrs using solid lipid nanoparticle formulation by broth microdilution method. Type of data set: functional. The following applies: Klebsiella pneumoniae, 700603, 18 h. Put shortly: as §3
The test system of data set [17] is Proteus mirabilis. Description: Antimicrobial activity against Proteus mirabilis ATCC 14153 measured after 18 hrs using solid lipid nanoparticle formulation by broth microdilution method. Type of data set: functional. The following applies: ATCC 14153, 18 h. Put shortly:
as §3

The test system of data set [18] is Pseudomonas aeruginosa. Put plainly: Antimicrobial activity against Pseudomonas aeruginosa ATCC 27853 measured after 18 hrs using solid lipid nanoparticle formulation by broth microdilution method. Type of data set: functional. The following applies: ATCC 27853, 18 h. Put shortly:
as §3

The subject of data set [19] is Acinetobacter baumannii. Put plainly: Antimicrobial activity against clinical isolate of Acinetobacter baumannii measured after 18 hrs using solid lipid nanoparticle formulation by broth microdilution method. Type of data set: functional. The procedure, abridged:
as §3

Data set [20] concerns Candida albicans. Put plainly: Antimicrobial activity against Candida albicans ATCC 10231 measured after 18 hrs using solid lipid nanoparticle formulation by broth microdilution method. Type of data set: functional. To be noted: ATCC 10231, 18 h. The procedure, abridged: as §3

≈ marks a conversion by molar mass, not a printed value. Calls of active or inactive are those of the source. No cut-off for these calls is given here. Where only a bound is given, the exact number is not on record here.

Turning to `COc1ccc([C@@H]2[C@@H](O)[C@H](O)[C@@H](C)N2C)c(F)c1`, the result in the data set on Candida albicans [1] was inactive. For the same compound, the Activity in data set [2] came out at 90.2%; in data set [3], 96.7%. For the same compound, the values for the permeability in data set [4] and in data set [5] were 59.1% and 100%, respectively. In the data set on Staphylococcus aureus [6] (read-out: DIZ), the zone of inhibition at 380 µg/disc is 30 mm. Besides, the MIC with Staphylococcus aureus [7] is no more than 0.5 mg/L; with Escherichia coli [8] it was 4 mg/L (≈ 15.7 µM); with Klebsiella pneumoniae [9], greater than 1020 mg/L; against Proteus mirabilis [10], greater than 1020 mg/L; against Pseudomonas aeruginosa [11], greater than 1020 mg/L; in the data set on Acinetobacter baumannii [12], 512 mg/L (≈ 2010 µM). Moreover, the MIC with Candida albicans [13] is greater than 1020 mg/L; in the data set on Staphylococcus aureus [14] it was no more than 0.5 mg/L; in the data set with Escherichia coli [15], 16 mg/L (≈ 62.7 µM); with Klebsiella pneumoniae [16], 1020 mg/L (≈ 4010 µM); in the data set with Proteus mirabilis [17] it was greater than 1020 mg/L; in the data set with Pseudomonas aeruginosa [18], greater than 1020 mg/L. In addition, the figures for the MIC with Acinetobacter baumannii [19] and in the data set on Candida albicans [20] were 512 mg/L (≈ 2010 µM) and greater than 1020 mg/L, respectively.

With `COCc1ccc([C@@H]2[C@@H](O)[C@H](O)[C@@H](C)N2C)cc1`, the outcome with Candida albicans [1] was inactive. The values for the Activity in data set [2] and in data set [3] were 92.1% and 91.8%, respectively. Besides, the results for the permeability in data set [4] and in [5] were 62.7% and 100%, respectively. Further, the “growth inhibition (GI)” value with Staphylococcus aureus [6] is “Active”. Besides, the MIC is 2 mg/L (≈ 7.96 µM) against Staphylococcus aureus [7]; 8 mg/L (≈ 31.8 µM) with Escherichia coli [8]; 256 mg/L (≈ 1020 µM) in the data set on Klebsiella pneumoniae [9]; 16 mg/L (≈ 63.7 µM) in the data set on Proteus mirabilis [10]; greater than 1020 mg/L in the data set on Pseudomonas aeruginosa [11]; greater than 1020 mg/L in the data set with Acinetobacter baumannii [12]. The MIC with Candida albicans [13] was greater than 1020 mg/L; against Staphylococcus aureus [14], 2 mg/L (≈ 7.96 µM); in the data set with Escherichia coli [15] it was 8 mg/L (≈ 31.8 µM); against Klebsiella pneumoniae [16], 512 mg/L (≈ 2040 µM); with Proteus mirabilis [17], 8 mg/L (≈ 31.8 µM); with Pseudomonas aeruginosa [18], greater than 1020 mg/L. Besides, the MIC in the data set on Acinetobacter baumannii [19] and against Candida albicans [20] was greater than 1020 mg/L throughout.

In the case of `COc1ccc([C@@H]2[C@@H](O)[C@H](O)[C@@H](C)N2C)cc1OC`, the result in the data set with Candida albicans [1] was inactive. The Activity in [2] worked out at 93.2%; in data set [3] it was 87.8%. Also, the values for the permeability in data set [4] and in data set [5] were 67.2% and 100%, respectively. Also, the “growth inhibition (GI)” value in the data set with Staphylococcus aureus [6] is “Active”. The minimum inhibitory concentration (MIC) against Staphylococcus aureus [7] is 32 mg/L (≈ 120 µM); with Escherichia coli [8], 64 mg/L (≈ 239 µM); in the data set on Klebsiella pneumoniae [9], greater than 1020 mg/L; against Proteus mirabilis [10], greater than 1020 mg/L; against Pseudomonas aeruginosa [11], greater than 1020 mg/L; against Acinetobacter baumannii [12] it was greater than 1020 mg/L. Also, the MIC is greater than 1020 mg/L in the data set with Candida albicans [13]; 32 mg/L (≈ 120 µM) with Staphylococcus aureus [14]; 256 mg/L (≈ 958 µM) in the data set on Escherichia coli [15]; greater than 1020 mg/L against Klebsiella pneumoniae [16]; greater than 1020 mg/L in the data set on Proteus mirabilis [17]; greater than 1020 mg/L with Pseudomonas aeruginosa [18]. Also, the MIC against Acinetobacter baumannii [19] and in the data set with Candida albicans [20] was greater than 1020 mg/L each time.

These data come from ChEMBL document CHEMBL4480414, “Design and total synthesis of (-)-codonopsinine, (-)-codonopsine and codonopsinine analogues by O-(2-oxopyrrolidin-5-yl)trichloroacetimidate as amidoalkylating agent with improved antimicrobial activity via solid lipid nanoparticle formulations” (Bioorg Med Chem, 2019).
